According to ChEMBL document CHEMBL1156549, “Synthesis, DNA-binding ability and evaluation of antitumour activity of triazolo[1,2,4]benzothiadiazine linked pyrrolo[2,1-c][1,4]benzodiazepine conjugates” (2008):

How the values were obtained:
A549 = assay: Cytotoxicity against human A549 cells after 48 hrs by sulforhodamine B assay; assay type: functional; settings: A549, 48 h
Procedure, shortened: (§1)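 Cells were grown in RPMI 1640 with 10% FBS and 2 mM L-glutamine, seeded at densities set by doubling time, and left 24 h before drug. Exposure was 48 h continuous at 0.1, 1, 10 and 100 µM, triplicate wells. Cells were fixed in cold 10% TCA for 60 min at 4 °C and stained with SRB. Bound dye was eluted with 10 mM Tris and read at 540 nm (690 nm reference). GI50 was the concentration halving net protein increase versus control.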

HOP-62 = assay: Cytotoxicity against human HOP62 cells after 48 hrs by sulforhodamine B assay; assay type: functional; settings: HOP-62, 48 h; procedure, shortened: as §1
ZR-75-1 = assay: Cytotoxicity against human Zr-75-1 cells after 48 hrs by sulforhodamine B assay; assay type: functional; settings: ZR-75-1, 48 h; procedure, shortened: as §1
MCF7 = assay: Cytotoxicity against human MCF7 cells after 48 hrs by sulforhodamine B assay; assay type: functional; settings: MCF7, 48 h; procedure, shortened: as §1
[1] = Cytotoxicity against human AW13516 cells after 48 hrs by sulforhodamine B assay; assay type: functional; procedure, shortened: as §1
[2] = Cytotoxicity against human AW8507 cells after 48 hrs by sulforhodamine B assay; assay type: functional; settings: AW8507, 48 h; procedure, shortened: as §1
KB = assay: Cytotoxicity against human KB cells after 48 hrs by sulforhodamine B assay; assay type: functional; procedure, shortened: as §1
COLO 205 = assay: Cytotoxicity against human Colo205 cells after 48 hrs by sulforhodamine B assay; assay type: functional; settings: COLO 205, 48 h; procedure, shortened: as §1
SiHa = assay: Cytotoxicity against human SiHa cells after 48 hrs by sulforhodamine B assay; assay type: functional; procedure, shortened: as §1
PC-3 = assay: Cytotoxicity against human PC3 cells after 48 hrs by sulforhodamine B assay; assay type: functional; settings: PC-3, 48 h; procedure, shortened: as §1
A2780 = assay: Cytotoxicity against human A2780 cells after 48 hrs by sulforhodamine B assay; assay type: functional; settings: A2780, 48 h; procedure, shortened: as §1
DNA [3] = assay: Binding affinity to calf thymus DNA at pH 7.0 at 20 uM after 18 hrs by thermal denaturation assay; assay type: nucleic-acid assay; settings: Bos taurus
DNA [4] = assay: Binding affinity to calf thymus DNA at pH 7.0 at 20 uM after 36 hrs by thermal denaturation assay; assay type: nucleic-acid assay; settings: Bos taurus

| ΔTm (DNA [3]) [°C] | ΔTm (DNA [4]) [°C] | Compound | GI50 (A549) [nM] | GI50 (HOP-62) [nM] | GI50 (ZR-75-1) [nM] | GI50 (MCF7) [nM] | GI50 [1] [nM] | GI50 [2] [nM] | GI50 (KB) [nM] | GI50 (COLO 205) [nM] | GI50 (SiHa) [nM] | GI50 (PC-3) [nM] | GI50 (A2780) [nM] |
| --- | --- | --- | --- | --- | --- | --- | --- | --- | --- | --- | --- | --- | --- |
| 1.5 | 1.7 | COc1cc2c(cc1OCCCSc1nnc3n1S(=O)(=O)c1ccccc1N3C)N=C[C@@H]1CCCN1C2=O | 2290 | 2130 | 2190 | 2060 | 2240 | 2240 | 2380 | 1930 | 2120 | 2150 | 1830 |
| 2.4 | 2.6 | COc1cc2c(cc1OCCCCCSc1nnc3n1S(=O)(=O)c1ccccc1N3C)N=C[C@@H]1CCCN1C2=O | 2450 |  | 28500 |  | 1950 | 220 | 25600 | 2190 | 27900 | 25500 | 1920 |
| 1.3 | 1.5 | COc1cc2c(cc1OCCCCCSc1nnc3n1S(=O)(=O)c1ccccc1N3c1ccccc1)N=C[C@@H]1CCCN1C2=O | 30300 | 2350 | 24000 |  | 1780 | 2480 | 2460 | 25600 | 2300 | 2400 | 2010 |
| 0.5 | 0.7 | COc1cc2c(cc1OCCCCSc1nnc3n1S(=O)(=O)c1ccccc1N3C)N=C[C@@H]1CCCN1C2=O | 2280 |  | 25900 | 2290 | 26600 | 2290 | 26400 | 2110 | 27000 | 25500 | 2170 |
| 0.6 | 0.7 | COc1cc2c(cc1OCCCCSc1nnc3n1S(=O)(=O)c1ccccc1N3c1ccccc1)N=C[C@@H]1CCCN1C2=O | 29700 |  |  |  | 1980 | 25800 |  |  |  | 28800 | 2270 |
| 1.2 | 1.5 | COc1cc2c(cc1OCCCSc1nnc3n1S(=O)(=O)c1ccccc1N3c1ccccc1)N=C[C@@H]1CCCN1C2=O |  |  | 26000 |  |  |  |  |  |  |  | 30000 |
|  |  | COc1cccc2c1C(=O)c1c(O)c3c(c(O)c1C2=O)C[C@@](O)(C(=O)CO)C[C@@H]3O[C@H]1C[C@H](N)[C@H](O)[C@H](C)O1 [DOXORUBICIN] |  | 140 |  | 170 | 100 | 170 | 1720 | 140 | 180 |  | 160 |

| Compound | ΔTm (DNA [3]) [°C] | ΔTm (DNA [4]) [°C] | GI50 (A549) [nM] | GI50 (HOP-62) [nM] | GI50 (ZR-75-1) [nM] | GI50 (MCF7) [nM] | GI50 [1] [nM] | GI50 [2] [nM] | GI50 (KB) [nM] | GI50 (COLO 205) [nM] | GI50 (SiHa) [nM] | GI50 (PC-3) [nM] | GI50 (A2780) [nM] |
| --- | --- | --- | --- | --- | --- | --- | --- | --- | --- | --- | --- | --- | --- |
| COc1cc2c(cc1O)N=C[C@@H]1CCCN1C2=O | 0.7 | 0.7 |  |  |  |  |  |  |  |  |  |  |  |
